Measured values: ChEMBL document CHEMBL5696442, “Discovery of type II inhibitors of TGFβ-activated kinase 1 (TAK1) and mitogen-activated protein kinase kinase kinase kinase 2 (MAP4K2)” (J Med Chem, 2015)

How the values were obtained:
[1] = molecular target: Ribosomal protein S6 kinase alpha-1 (Homo sapiens) (UniProt Q15418); assay: Inhibition of RSK1 domain2 Lys2 labeling site in human A-375 cells at 5 uM by KiNativ Profiling analysis relative to control; type: cell-based
Summary of the method: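 Live A375 melanoma cells treated with compound at 5 or 0.5 μM, then lysed. Lysate kinases were labeled with a lysine-reactive ATP or ADP-biotin probe. Inhibition was read as protection of labeling sites from the probe.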

[2] = molecular target: Serine/threonine-protein kinase WNK3 (Homo sapiens) (UniProt Q9BYP7); assay: Inhibition of Wnk3 Lys2 labeling site in human A-375 cells at 0.05 uM by KiNativ Profiling analysis relative to control; type: cell-based
[3] = molecular target: T1, Dual specificity mitogen-activated protein kinase kinase 5 (Homo sapiens) (UniProt Q13163); assay: Inhibition of MAP2K5 Lys2 labeling site in human A-375 cells at 0.5 uM by KiNativ Profiling analysis relative to control; type: cell-based
T1 sequence (whole entry): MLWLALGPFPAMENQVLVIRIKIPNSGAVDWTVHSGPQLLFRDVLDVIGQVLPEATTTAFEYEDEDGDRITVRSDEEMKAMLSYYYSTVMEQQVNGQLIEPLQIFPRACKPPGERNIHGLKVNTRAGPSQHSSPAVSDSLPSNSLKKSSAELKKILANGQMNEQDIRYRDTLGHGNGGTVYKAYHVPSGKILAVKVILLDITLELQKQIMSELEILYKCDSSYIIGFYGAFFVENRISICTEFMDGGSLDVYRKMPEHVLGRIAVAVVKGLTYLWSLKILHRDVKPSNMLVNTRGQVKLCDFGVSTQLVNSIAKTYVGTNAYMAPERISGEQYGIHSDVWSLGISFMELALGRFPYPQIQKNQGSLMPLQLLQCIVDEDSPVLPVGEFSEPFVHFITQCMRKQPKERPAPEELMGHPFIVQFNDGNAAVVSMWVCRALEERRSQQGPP

[4] = molecular target: Cyclin-dependent kinase 17 (Homo sapiens) (UniProt Q00537); assay: Inhibition of PCTAIRE2 Lys1 labeling site harbouring SKLTENLVALKEIRLEHEEGAPCTAIR in human A-375 cells at 5 uM by KiNativ Profiling analysis relative to control; type: cell-based
[5] = molecular target: 5'-AMP-activated protein kinase catalytic subunit alpha-1 (Homo sapiens) (UniProt Q13131); assay: Inhibition of AMPKa1 Lys1 labeling site in human A-375 cells at 5 uM by KiNativ Profiling analysis relative to control; type: cell-based
Summary of the method: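 Live A375 melanoma cells were treated with compound at 5 or 0.5 μM, then lysed. The lysates were labeled with a lysine-reactive ATP or ADP-biotin probe. Kinase protection from probe labeling was measured by KiNativ.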

[6] = molecular target: T2, Mitogen-activated protein kinase kinase kinase 2 (Homo sapiens) (UniProt Q9Y2U5); assay: Inhibition of MAP3K2 Lys1 labeling site harbouring VYLCYDVDTGRELAVKQVQFDPDSPETSKEVNALECEIQLLK in human A-375 cells at 0.05 uM by KiNativ Profiling analysis relative to control; type: cell-based
T2 sequence (whole entry): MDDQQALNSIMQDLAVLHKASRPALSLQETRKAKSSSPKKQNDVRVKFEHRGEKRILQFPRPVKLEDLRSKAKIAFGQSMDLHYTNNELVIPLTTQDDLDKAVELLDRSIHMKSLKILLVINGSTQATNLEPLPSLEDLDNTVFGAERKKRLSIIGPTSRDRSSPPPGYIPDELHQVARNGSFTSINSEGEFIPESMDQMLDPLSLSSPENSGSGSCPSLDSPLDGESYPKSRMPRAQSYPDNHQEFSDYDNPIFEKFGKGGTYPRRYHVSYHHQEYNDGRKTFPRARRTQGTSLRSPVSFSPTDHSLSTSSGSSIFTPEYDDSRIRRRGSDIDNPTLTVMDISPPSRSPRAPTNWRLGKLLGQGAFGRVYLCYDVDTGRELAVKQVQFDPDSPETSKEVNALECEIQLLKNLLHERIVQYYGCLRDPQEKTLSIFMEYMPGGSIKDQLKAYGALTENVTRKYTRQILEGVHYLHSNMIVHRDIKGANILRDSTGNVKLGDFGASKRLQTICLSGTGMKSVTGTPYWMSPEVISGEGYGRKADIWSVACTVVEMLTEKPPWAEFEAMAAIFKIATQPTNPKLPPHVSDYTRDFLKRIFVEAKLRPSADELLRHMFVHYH

[7] = AUC last in Swiss albino mouse at 1 mg/kg, iv measured upto 24 hrs by LC/MS/MS analysis; type: ADME, organism-based; settings: in vivo
Summary of the method: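 Male Swiss albino mice. […] Blood was taken into K2EDTA from three mice per time point, from 0 to 24 h. Plasma was precipitated with acetonitrile and analysed by LC/MS/MS (LLOQ 1.138 ng/mL).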

[8] = molecular target: Serine/threonine-protein kinase Nek6 (Homo sapiens) (UniProt Q9HC98); assay: Inhibition of NEK6 Lys2 labeling site in human A-375 cells at 0.05 uM by KiNativ Profiling analysis relative to control; type: cell-based
[9] = molecular target: DNA-PK/Ku70/Ku85 (Homo sapiens) (UniProt P78527+P12956+P13010); assay: Inhibition of DNAPK ATP labeling site harbouring KGGSWIQEINVAEKNWYPR in human A-375 cells at 0.05 uM by KiNativ Profiling analysis relative to control; type: cell-based
[10] = molecular target: Tyrosine-protein kinase ABL1 (Homo sapiens, UniProt P00519); assay: Inhibition of ABL Lys1 labeling site in human Huh-7 cell lysate at 1 uM by KiNativ Profiling analysis relative to control; type: subcellular
Tyrosine-protein kinase ABL1, sequence (P00519 whole entry): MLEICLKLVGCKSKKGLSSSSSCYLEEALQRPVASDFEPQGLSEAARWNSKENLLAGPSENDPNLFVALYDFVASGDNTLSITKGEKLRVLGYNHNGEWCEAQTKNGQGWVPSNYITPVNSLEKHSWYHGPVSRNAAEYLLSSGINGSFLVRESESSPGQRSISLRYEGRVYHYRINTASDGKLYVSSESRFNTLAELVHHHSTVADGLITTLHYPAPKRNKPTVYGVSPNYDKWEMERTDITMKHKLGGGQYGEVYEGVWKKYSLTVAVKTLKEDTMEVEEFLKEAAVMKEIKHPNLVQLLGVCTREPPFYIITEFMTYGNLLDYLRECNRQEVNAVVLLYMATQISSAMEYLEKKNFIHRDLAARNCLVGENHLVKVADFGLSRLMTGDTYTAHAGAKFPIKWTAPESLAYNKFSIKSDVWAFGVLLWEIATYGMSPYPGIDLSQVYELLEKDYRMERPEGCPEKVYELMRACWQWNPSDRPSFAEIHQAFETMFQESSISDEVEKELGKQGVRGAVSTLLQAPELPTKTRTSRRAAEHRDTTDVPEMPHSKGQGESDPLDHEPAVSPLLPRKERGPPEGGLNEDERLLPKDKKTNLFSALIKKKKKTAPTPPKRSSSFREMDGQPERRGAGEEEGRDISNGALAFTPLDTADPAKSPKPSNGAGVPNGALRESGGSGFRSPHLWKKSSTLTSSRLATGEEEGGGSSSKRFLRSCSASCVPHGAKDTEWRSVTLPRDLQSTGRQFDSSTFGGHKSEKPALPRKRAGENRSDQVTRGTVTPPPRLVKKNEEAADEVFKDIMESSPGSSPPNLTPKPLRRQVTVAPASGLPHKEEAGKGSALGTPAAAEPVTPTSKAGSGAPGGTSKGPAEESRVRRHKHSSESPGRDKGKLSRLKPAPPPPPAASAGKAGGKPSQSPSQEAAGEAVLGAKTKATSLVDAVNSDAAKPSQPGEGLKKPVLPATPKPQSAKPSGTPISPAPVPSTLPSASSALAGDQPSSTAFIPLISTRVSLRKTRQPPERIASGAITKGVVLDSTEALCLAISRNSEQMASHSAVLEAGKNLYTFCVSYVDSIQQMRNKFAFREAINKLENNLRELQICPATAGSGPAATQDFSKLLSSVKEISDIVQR

Serine/threonine-protein kinase WNK3 (Homo sapiens), sequence (Q9BYP7 whole entry): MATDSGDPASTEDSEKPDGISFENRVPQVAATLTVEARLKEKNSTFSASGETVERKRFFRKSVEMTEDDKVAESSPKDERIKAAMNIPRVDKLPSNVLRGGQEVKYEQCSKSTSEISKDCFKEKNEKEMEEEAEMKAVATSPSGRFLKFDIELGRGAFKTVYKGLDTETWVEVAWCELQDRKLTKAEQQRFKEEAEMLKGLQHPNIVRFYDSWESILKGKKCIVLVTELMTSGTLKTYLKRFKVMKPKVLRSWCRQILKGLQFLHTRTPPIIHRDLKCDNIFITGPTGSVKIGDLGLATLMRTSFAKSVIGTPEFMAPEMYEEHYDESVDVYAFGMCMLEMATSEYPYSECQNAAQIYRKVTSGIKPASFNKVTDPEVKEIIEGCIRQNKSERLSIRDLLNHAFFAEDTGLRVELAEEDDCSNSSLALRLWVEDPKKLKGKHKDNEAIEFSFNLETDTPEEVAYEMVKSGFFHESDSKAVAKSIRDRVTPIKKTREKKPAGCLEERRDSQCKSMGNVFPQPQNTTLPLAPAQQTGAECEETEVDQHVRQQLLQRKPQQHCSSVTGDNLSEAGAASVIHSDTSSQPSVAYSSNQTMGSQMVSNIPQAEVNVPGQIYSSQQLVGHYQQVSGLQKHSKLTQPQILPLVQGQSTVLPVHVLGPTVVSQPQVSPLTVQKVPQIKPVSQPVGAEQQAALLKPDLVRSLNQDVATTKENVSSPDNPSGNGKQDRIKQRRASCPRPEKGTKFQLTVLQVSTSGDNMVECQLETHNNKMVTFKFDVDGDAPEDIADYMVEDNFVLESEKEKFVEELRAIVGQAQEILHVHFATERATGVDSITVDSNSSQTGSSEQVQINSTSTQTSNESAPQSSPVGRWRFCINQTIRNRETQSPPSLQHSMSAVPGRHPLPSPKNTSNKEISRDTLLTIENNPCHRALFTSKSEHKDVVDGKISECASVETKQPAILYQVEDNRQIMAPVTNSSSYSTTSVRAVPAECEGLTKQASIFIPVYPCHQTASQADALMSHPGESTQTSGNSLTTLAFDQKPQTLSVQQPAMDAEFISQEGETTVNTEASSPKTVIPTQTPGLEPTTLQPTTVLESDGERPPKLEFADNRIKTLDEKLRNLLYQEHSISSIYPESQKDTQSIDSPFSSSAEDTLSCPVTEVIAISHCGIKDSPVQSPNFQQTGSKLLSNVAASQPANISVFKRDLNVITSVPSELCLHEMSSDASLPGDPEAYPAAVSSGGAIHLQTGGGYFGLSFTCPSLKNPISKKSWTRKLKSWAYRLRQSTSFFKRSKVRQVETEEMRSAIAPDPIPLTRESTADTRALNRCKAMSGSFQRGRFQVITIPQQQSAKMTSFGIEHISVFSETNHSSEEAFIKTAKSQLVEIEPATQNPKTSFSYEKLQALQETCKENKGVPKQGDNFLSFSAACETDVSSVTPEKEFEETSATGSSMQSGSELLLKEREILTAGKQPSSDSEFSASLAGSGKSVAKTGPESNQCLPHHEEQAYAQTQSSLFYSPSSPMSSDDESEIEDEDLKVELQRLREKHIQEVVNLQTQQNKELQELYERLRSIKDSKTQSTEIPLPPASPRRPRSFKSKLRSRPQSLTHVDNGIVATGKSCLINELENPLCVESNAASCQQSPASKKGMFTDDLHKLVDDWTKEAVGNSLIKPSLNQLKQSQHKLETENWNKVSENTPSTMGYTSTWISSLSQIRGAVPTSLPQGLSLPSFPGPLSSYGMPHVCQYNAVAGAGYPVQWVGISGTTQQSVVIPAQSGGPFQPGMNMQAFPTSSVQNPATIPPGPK
Cyclin-dependent kinase 17 (Homo sapiens), sequence (Q00537 whole entry, looked up): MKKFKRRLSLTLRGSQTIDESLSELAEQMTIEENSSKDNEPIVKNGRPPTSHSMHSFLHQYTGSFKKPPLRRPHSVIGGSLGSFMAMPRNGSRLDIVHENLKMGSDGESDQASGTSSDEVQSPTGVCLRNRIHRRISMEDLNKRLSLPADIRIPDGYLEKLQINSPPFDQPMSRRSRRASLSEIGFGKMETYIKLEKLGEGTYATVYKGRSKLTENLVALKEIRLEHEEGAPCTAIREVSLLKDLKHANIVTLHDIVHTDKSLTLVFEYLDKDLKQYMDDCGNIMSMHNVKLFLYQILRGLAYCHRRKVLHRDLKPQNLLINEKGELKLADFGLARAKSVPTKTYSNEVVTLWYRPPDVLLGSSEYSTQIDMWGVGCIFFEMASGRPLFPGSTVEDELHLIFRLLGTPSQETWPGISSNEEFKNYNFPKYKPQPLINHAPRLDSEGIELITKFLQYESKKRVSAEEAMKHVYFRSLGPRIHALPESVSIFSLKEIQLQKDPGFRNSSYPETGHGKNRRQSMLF
Serine/threonine-protein kinase Nek6 (Homo sapiens), sequence (Q9HC98 whole entry): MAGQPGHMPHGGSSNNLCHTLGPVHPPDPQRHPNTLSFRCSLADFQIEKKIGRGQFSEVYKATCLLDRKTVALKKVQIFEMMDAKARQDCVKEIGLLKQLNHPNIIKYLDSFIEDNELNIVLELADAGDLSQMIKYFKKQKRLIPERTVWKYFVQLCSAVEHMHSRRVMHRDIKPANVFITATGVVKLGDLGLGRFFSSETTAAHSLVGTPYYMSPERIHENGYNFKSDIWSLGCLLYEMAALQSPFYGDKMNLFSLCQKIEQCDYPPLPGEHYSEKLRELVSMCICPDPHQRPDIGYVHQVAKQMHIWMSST
Ribosomal protein S6 kinase alpha-1 (Homo sapiens), sequence (Q15418 whole entry, the tested form may be a part): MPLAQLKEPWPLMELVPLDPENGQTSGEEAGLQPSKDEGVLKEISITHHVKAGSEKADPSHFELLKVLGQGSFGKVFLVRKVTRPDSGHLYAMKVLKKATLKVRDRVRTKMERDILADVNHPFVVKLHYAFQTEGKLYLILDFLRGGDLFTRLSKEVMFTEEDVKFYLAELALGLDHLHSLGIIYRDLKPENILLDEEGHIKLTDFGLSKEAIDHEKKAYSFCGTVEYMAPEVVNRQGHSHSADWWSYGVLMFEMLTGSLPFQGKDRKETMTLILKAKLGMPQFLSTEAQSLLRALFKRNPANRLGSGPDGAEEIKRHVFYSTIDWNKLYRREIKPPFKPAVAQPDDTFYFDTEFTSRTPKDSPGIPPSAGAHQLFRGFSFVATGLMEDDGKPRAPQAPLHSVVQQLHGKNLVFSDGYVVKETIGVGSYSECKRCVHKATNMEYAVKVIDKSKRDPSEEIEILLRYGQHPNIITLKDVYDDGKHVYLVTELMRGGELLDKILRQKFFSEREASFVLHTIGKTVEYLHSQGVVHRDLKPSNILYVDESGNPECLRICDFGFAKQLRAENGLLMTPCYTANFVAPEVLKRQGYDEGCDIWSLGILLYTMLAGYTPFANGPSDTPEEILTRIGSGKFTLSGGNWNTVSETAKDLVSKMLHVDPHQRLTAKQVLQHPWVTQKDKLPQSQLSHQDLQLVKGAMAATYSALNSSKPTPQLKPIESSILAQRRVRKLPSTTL
5'-AMP-activated protein kinase catalytic subunit alpha-1 (Homo sapiens), sequence (Q13131 whole entry, looked up): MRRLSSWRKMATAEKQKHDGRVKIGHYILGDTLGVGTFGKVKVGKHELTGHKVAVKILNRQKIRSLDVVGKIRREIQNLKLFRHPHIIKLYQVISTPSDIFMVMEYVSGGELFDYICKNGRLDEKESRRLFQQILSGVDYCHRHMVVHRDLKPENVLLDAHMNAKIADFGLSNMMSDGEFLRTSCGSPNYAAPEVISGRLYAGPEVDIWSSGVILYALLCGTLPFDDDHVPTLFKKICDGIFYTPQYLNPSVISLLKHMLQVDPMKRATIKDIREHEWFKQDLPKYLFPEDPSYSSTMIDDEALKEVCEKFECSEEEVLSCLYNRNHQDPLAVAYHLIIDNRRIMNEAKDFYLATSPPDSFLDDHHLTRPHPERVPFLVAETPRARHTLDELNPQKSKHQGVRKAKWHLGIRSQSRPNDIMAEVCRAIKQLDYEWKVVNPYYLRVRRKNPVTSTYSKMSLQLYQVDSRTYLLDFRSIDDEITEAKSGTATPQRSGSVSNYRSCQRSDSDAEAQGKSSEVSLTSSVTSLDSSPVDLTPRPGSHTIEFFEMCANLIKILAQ

Row | SMILES | inhibition [1] [%] | inhibition [2] [%] | inhibition [3] [%] | inhibition [4] [%] | inhibition [5] [%] | inhibition [6] [%] | AUClast [7] [µg·h/mL] | inhibition [8] [%] | inhibition [9] [%] | inhibition [10] [%]
1 | CCN1CCN(Cc2ccc(NC(=O)c3ccc(C)c(/C=C/c4cnc5[nH]ccc5c4OC)c3)cc2C(F)(F)F)CC1 | 3.9 | 7.1 | 26.1 | 21.3 | 37 | 1.5 | 0.403 | 5.8 | -3.2 | 
2 | CCN1CCN(Cc2ccc(NC(=O)c3ccc(C)c(Oc4ccnc5[nH]ccc45)c3)cc2C(F)(F)F)CC1 | 1.8 | -3.5 | 16.2 | 56.6 | 11.6 | -3.7 | 0.195 | 10.6 | 6.7 | 
3 | CNc1cc(Oc2cc(C(=O)Nc3cc(-n4cnc(C)c4)cc(C(F)(F)F)c3)ccc2C)ncn1 |  |  |  |  |  |  |  |  |  | 51.8
4 | CNc1cc(Oc2cc(C(=O)Nc3cc(N4CCN(C)CC4)cc(C(F)(F)F)c3)ccc2C)ncn1 |  |  |  |  |  |  |  |  |  | 48.4
